ChEMBL document CHEMBL1149583, “Effects of oxygen-sulfur substitution on glycosaminoglycan-priming naphthoxylosides” (Bioorg Med Chem, 2007)
pEC50: −log10 of the molar value.

Legend:
T-24 = assay: Antiproliferative activity against human T24 cells after 96 hrs by crystal violet method; assay type: functional; conditions: T-24, 96 h, read-out: ED50 (the source's name)
Procedure, shortened: (§1)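 Seeded at 3000 cells/well (T24) or 5000 cells/well (HFL-1) in DMEM with insulin 10 ng/mL, transferrin 25 ng/mL and 10% FCS. After 4 h, moved to serum-free Ham's F-12 with insulin/transferrin for 24 h. Grown with 10 ng/mL EGF plus xyloside at 25–500 µM for 96 h total. Fixed in 1% glutaraldehyde, stained with 0.1% crystal violet, Triton-lysed, read at A600. ED50 taken relative to untreated controls.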

CHO [1] = assay: Antiproliferative activity against […] CHO cells; assay type: cell-based, Cricetulus griseus; conditions: chinese hamster
CHO [2] = assay: Antiproliferative activity against heparan sulfate deficient […] CHO cells; assay type: cell-based, Cricetulus griseus; conditions: chinese hamster
[3] = Antiproliferative activity against human HFL1 cells after 96 hrs by crystal violet method; assay type: cell-based; conditions: read-out: ED50; procedure, shortened: as §1

Structure (SMILES): Oc1ccc2cc(O[C@@H]3OC[C@@H](O)[C@H](O)[C@H]3O)ccc2c1
- pEC50 (T-24): 4.30
- Activity (CHO [1]): Toxic
- Activity (CHO [2]): Not Active

Structure (SMILES): O[C@@H]1[C@@H](O)[C@H](Oc2ccc(S)c3ccccc23)OC[C@H]1O
- GI50 at 96 h [3]: 70 µM
- pEC50 (T-24): 4.26

Structure (SMILES): O[C@@H]1[C@@H](O)[C@H](Oc2cccc3cccc(S)c23)OC[C@H]1O
- GI50 at 96 h [3]: 60 µM
- pEC50 (T-24): 4.35

Structure (SMILES): O[C@@H]1[C@@H](O)[C@H](Oc2cc3ccccc3cc2S)OC[C@H]1O
- GI50 at 96 h [3]: 60 µM
- pEC50 (T-24): 3.84

Structure (SMILES): O[C@@H]1[C@@H](O)[C@H](Oc2ccc3ccc(S)cc3c2)OC[C@H]1O
- GI50 at 96 h [3]: 100 µM
- pEC50 (T-24): 3.44

Structure (SMILES): Oc1ccc(S[C@@H]2OC[C@@H](O)[C@H](O)[C@H]2O)c2ccccc12
- GI50 at 96 h [3]: 130 µM
- pEC50 (T-24): 3.80

Structure (SMILES): Oc1cccc2cccc(S[C@@H]3OC[C@@H](O)[C@H](O)[C@H]3O)c12
- GI50 at 96 h [3]: 120 µM
- pEC50 (T-24): 3.65

Structure (SMILES): Oc1cc2ccccc2cc1S[C@@H]1OC[C@@H](O)[C@H](O)[C@H]1O
- GI50 at 96 h [3]: 100 µM
- pEC50 (T-24): 3.59

Structure (SMILES): Oc1ccc2ccc(S[C@@H]3OC[C@@H](O)[C@H](O)[C@H]3O)cc2c1
- GI50 at 96 h [3]: 125 µM
- pEC50 (T-24): 3.64

Structure (SMILES): CCCSc1cccc2c(O[C@@H]3OC[C@@H](O)[C@H](O)[C@H]3O)cccc12
- GI50 at 96 h [3]: 20 µM
- pEC50 (T-24): 4.40

Structure (SMILES): CCCSc1cccc2cccc(O[C@@H]3OC[C@@H](O)[C@H](O)[C@H]3O)c12
- GI50 at 96 h [3]: 100 µM
- pEC50 (T-24): 3.81

Structure (SMILES): CCCSc1ccc2cc(O[C@@H]3OC[C@@H](O)[C@H](O)[C@H]3O)ccc2c1
- GI50 at 96 h [3]: 30 µM
- pEC50 (T-24): 4.40

Structure (SMILES): CCCSc1ccc2ccc(O[C@@H]3OC[C@@H](O)[C@H](O)[C@H]3O)cc2c1
- GI50 at 96 h [3]: 25 µM
- pEC50 (T-24): 4.22

Structure (SMILES): CCCSc1cc2ccccc2cc1O[C@@H]1OC[C@@H](O)[C@H](O)[C@H]1O
- GI50 at 96 h [3]: 30 µM
- pEC50 (T-24): 4.15

Structure (SMILES): O[C@@H]1[C@@H](O)[C@H](Oc2cccc3c(S)cccc23)OC[C@H]1O
- GI50 at 96 h [3]: 60 µM
- pEC50 (T-24): 3.96

Structure (SMILES): O[C@@H]1[C@@H](O)[C@H](Oc2ccc3cc(S)ccc3c2)OC[C@H]1O
- GI50 at 96 h [3]: 60 µM
- pEC50 (T-24): 3.87

Structure (SMILES): Oc1cccc2c(S[C@@H]3OC[C@@H](O)[C@H](O)[C@H]3O)cccc12
- GI50 at 96 h [3]: 135 µM
- pEC50 (T-24): 3.49

Structure (SMILES): Oc1ccc2cc(S[C@@H]3OC[C@@H](O)[C@H](O)[C@H]3O)ccc2c1
- GI50 at 96 h [3]: 145 µM
- pEC50 (T-24): 3.45

Structure (SMILES): CCCSc1ccc(O[C@@H]2OC[C@@H](O)[C@H](O)[C@H]2O)c2ccccc12
- GI50 at 96 h [3]: 30 µM
- pEC50 (T-24): 4.52
